ChEMBL document CHEMBL3822375, “Preclinical Characterization of 3β-(N-Acetyl l-cysteine methyl ester)-2aβ,3-dihydrogaliellalactone (GPA512), a Prodrug of a Direct STAT3 Inhibitor for the Treatment of Prostate Cancer” (J Med Chem, 2016)
The source made the active and inactive calls. The rule behind the calls is not given here.

Experiments:
Plasma [1] = assay: Half life in human plasma assessed as formation of galiellalactone at 5 uM by LC-MS/MS analysis; format: ADME, cell-free
Outline: (§1)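 Plasma of each species incubated at 37 °C with compound at 5 µM initial, 1% DMSO, n=2. Simvastatin and eucatropine run as controls. Aliquots taken at 0, 5, 15, 30 and 60 min and quenched with acetonitrile containing internal standard, then analysed by LC-MS/MS.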

Plasma [2] = assay: Half life in dog plasma assessed as formation of galiellalactone at 5 uM by LC-MS/MS analysis; format: ADME, cell-free, Canis lupus familiaris; outline: as §1
Plasma [3] = assay: Half life in rat plasma assessed as formation of galiellalactone at 5 uM by LC-MS/MS analysis; format: ADME, cell-free; outline: as §1
Mus musculus [4] = assay: Cmax in mouse plasma assessed as galiellalactone level at 40 mg/kg, po by LC-MS/MS analysis; format: ADME, organism-based; design: dose 40 mg/kg, route oral; conditions: in vivo
Outline: (§2)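 Single dose to mice; oral, iv or ip as listed, in 5% DMSO/50 mM citrate buffer pH 4.0 (dosing solutions 0.5, 2 or 5 mg/mL). Oral dosing at 20 mL/kg. Terminal blood under barbiturate anaesthesia at eight time-points to 8 h, n=3 mice per time-point, EDTA plasma. Acetonitrile precipitation with internal standard, LC-MS/MS against plasma calibration lines. Non-compartmental analysis on mean data, trapezoidal AUC.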

Mus musculus [5] = assay: Tmax in mouse plasma assessed as galiellalactone level at 40 mg/kg, po by LC-MS/MS analysis; format: ADME, organism-based; conditions: in vivo
Mus musculus [6] = assay: Apparent half life in mouse plasma assessed as galiellalactone level at 40 mg/kg, po by LC-MS/MS analysis; format: ADME, organism-based; conditions: in vivo; outline: as §2
Mus musculus [7] = assay: Tmax in mouse plasma assessed as galiellalactone level at 100 mg/kg, po by LC-MS/MS analysis; format: ADME, organism-based; conditions: in vivo
Mus musculus [8] = assay: Apparent half life in mouse plasma assessed as galiellalactone level at 100 mg/kg, po by LC-MS/MS analysis; format: ADME, organism-based; conditions: in vivo; outline: as §2
Hepatocyte [9] = assay: Prodrug conversion in mouse hepatocytes assessed as formation of 3-beta-(N-Acetyl-L-cysteine)-2a-beta,3-dihydrogaliellalactone after 2 hrs by UPLC-MS analysis; format: ADME, cell-based
Outline: (§3)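 Cryopreserved mouse hepatocytes incubated with an initial 10 µM test item (DMSO stock) in Celsis InVitro HI medium, pH 7.4, 37 °C. Cell viability checked by Trypan blue. Sampled at 0 and 120 min and stopped with an equal volume of acetonitrile. Analysed by UPLC/Q-TOF-MS.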

DU-145 [10] = assay: Antitumor activity against human DU145 cells xenografted in NMRI mouse assessed as reduction of tumor growth rate at 40 mg/kg, po administered 5 times per week for 4 weeks measured on day 26 and day 29 relative to vehicle-treated control; format: functional, organism-based
Outline: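 NMRI-nude male mice given 1.5 million DU145 cells s.c. in the flank. After four weeks, split into two groups of ten. Oral gavage with compound at 40 mg/kg or vehicle (50 mM citrate pH 4.0, 2% DMSO), daily five times per week for four weeks. Caliper measurement twice weekly; volume = width × length × height × 0.52.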

DU-145 [11] = assay: Antiproliferative activity against human DU145 cells xenografted in NMRI nude mouse assessed as reduction in Ki67 ratio at 40 mg/kg, po administered 5 times per week for 4 weeks by Ki67 staining-based immunohistochemical analysis; format: functional, organism-based
Outline: (§4)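 Tumours from the oral DU145 xenograft study were fixed in formaldehyde and sectioned. IHC used the EnVision Flex kit with anti-Ki67 and anti-pSTAT3 antibodies, imaged at 10× bright field. Ki67 scored as Ki67-positive cells over total cells.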

DU-145 [12] = assay: Induction of apoptosis in human DU145 cells xenografted in NMRI nude mouse assessed as increase in cleaved caspase3 level at 40 mg/kg, po administered 5 times per week for 4 weeks by immunohistochemical analysis; format: functional, organism-based
Outline: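 DU145 cells (1.5 million) inoculated subcutaneously in the flank of NMRI-nude male mice. After four weeks, 10 mice per group were dosed orally by feeding needle with 40 mg/kg or vehicle (50 mM citrate buffer pH 4.0, 2% DMSO), five days a week for four weeks. Tumours were fixed in formaldehyde and stained for cleaved caspase-3. Positive cells were counted as the mean per view over five 10x views per section.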

[13] = Downregulation of MCL1 mRNA expression in human DU145 cells xenografted in NMRI nude mouse at 40 mg/kg, po administered 5 times per week for 4 weeks by qPCR analysis; format: functional, organism-based; conditions: DU-145
Outline: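 Half of each DU145 xenograft tumour was snap frozen for mRNA. MCL1 and BCL2 measured by quantitative real-time PCR: 10 min at 95°C, then 40 cycles of 95°C 15 s and 60°C 60 s. Comparative Ct method, normalized to HMBS and SDHA.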

Mus musculus [14] = assay: Effect on STAT3 phosphorylation in NMRI mouse xenografted with human DU145 cells at 40 mg/kg, po administered 5 times per week for 4 weeks by immunohistochemical analysis; format: functional, organism-based; conditions: DU-145; outline: as §4
Mus musculus [15] = assay: Toxicity in CD1 mouse assessed as change in body weight at 40 mg/kg, administered as single dose through oral gavage measured on day 4 (reference value: 34.68 +/- 4.71 g); format: organism-based; conditions: in vivo
Mus musculus [16] = assay: Toxicity in CD1 mouse assessed as change in body weight at 40 mg/kg, administered as single dose through oral gavage measured on day 8 (reference value: 32.28 +/- 4.42 g); format: organism-based; conditions: in vivo
Mus musculus [17] = assay: Toxicity in CD1 mouse assessed as change in body weight at 200 mg/kg, administered as single dose through oral gavage measured on day 8 (reference value: 32.28 +/- 4.42 g); format: organism-based; conditions: in vivo
Mus musculus [18] = assay: Toxicity in CD1 mouse assessed as change in body weight at 400 mg/kg, administered as single dose through oral gavage measured on day 4 (reference value: 34.68 +/- 4.71 g); format: organism-based; conditions: in vivo
Mus musculus [19] = assay: Tmax in mouse plasma assessed as galiellalactone level at 10 mg/kg, po by LC-MS/MS analysis; format: ADME, organism-based; conditions: in vivo
Mus musculus [20] = assay: Apparent half life in mouse plasma assessed as galiellalactone level at 10 mg/kg, po by LC-MS/MS analysis; format: ADME, organism-based; conditions: in vivo; outline: as §2
Hepatocyte [21] = assay: Prodrug conversion in mouse hepatocytes assessed as galiellalactone formation of after 2 hrs by UPLC-MS analysis; format: ADME, cell-based; outline: as §3

`COC(=O)[C@H](CS[C@H]1C2C(=O)O[C@@H]3CC[C@H](C[C@@H]1C)[C@]23O)NC(C)=O` (stereo partly specified) gave a t1/2 (Plasma [1]) of less than 5 min, a t1/2 (Plasma [2]) of less than 5 min and a t1/2 (Plasma [3]) of less than 5 min. For the same molecule, the Cmax (Mus musculus [4]) was 3733 ng/mL, the Tmax (Mus musculus [5]) was 15 min and the “t1/2(app)” value (Mus musculus [6]) was 180 min. For the same molecule, the Tmax (Mus musculus [7]) was 15 min, the “t1/2(app)” value (Mus musculus [8]) was 180 min and the Drug metabolism (Hepatocyte [9]) was “metabolite_detected”. The inhibition (DU-145 [10]) was “Active”, the inhibition (DU-145 [11]) was “Active” and the Activity (DU-145 [12]) was “Active”. For the same molecule, the Activity [13] was “Active”, the Activity (Mus musculus [14]) was “inactive” and the Activity (Mus musculus [15]) was 33.68 g. For the same molecule, the Activity (Mus musculus [16]) was 31.12 g, the Activity (Mus musculus [17]) was 33.02 g and the Activity (Mus musculus [18]) was 34.76 g. For the same molecule, the Tmax (Mus musculus [19]) was 15 min, the “t1/2(app)” value (Mus musculus [20]) was 92 min and the Drug metabolism (Hepatocyte [21]) was “metabolite_detected”.
